# Measurements pooled from the literature.
# Target: Serine/threonine-protein kinase PLK4 (PLK4, Homo sapiens, UniProt O00444)
# One construct used (O00444 1-970): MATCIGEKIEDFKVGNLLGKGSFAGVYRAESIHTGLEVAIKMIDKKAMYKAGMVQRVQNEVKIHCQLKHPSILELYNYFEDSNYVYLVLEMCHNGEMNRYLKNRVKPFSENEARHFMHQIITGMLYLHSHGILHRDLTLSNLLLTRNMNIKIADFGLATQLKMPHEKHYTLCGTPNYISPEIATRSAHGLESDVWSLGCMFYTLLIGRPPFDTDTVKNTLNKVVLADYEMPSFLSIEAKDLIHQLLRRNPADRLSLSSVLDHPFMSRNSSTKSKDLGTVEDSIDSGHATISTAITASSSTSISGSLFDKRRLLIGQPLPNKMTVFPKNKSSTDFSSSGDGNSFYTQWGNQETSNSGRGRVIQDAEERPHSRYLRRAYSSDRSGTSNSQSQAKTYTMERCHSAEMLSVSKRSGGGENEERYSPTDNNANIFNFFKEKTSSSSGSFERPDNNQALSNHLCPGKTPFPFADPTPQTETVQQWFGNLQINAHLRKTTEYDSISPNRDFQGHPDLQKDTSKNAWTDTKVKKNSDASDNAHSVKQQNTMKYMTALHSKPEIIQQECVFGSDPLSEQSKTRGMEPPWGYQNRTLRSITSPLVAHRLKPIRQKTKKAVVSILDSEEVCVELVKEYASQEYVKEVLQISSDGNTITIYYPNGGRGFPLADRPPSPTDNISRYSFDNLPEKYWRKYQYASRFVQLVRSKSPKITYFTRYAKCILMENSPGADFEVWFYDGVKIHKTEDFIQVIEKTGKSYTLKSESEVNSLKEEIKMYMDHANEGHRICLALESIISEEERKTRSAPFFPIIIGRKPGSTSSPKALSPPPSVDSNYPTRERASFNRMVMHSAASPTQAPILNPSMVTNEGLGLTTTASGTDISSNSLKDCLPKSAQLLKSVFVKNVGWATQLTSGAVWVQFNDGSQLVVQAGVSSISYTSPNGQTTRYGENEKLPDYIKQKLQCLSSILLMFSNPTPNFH
SMILES,observed,technique,tested at,remaining binding [%]
CS(=O)(=O)N1CCCC(NC(=O)[C@H](CCC2CCCCC2)NC(=O)c2ccc(CNc3ncnc4c3nnn4-c3ccccc3)cc2)C1 (stereo partly shown),cell-free assay,competition with immobilised ligand,0.1 µM,82
COc1cnc(Nc2cccc(S(N)(=O)=O)c2)nc1N1CCN(c2ccccc2)CC1,binding,competition with immobilised ligand,1 µM,99
c1cncc(-c2cccc(Nc3nccc(NC4CCCCC4)n3)c2)c1,binding,competition with immobilised ligand,10 µM,34
F[C@@H]1CCN(c2nccc(-c3cnn4ncccc34)n2)C1,binding,,1 µM,100
CN1CCN(c2cnc3c(C4CCN(C(=O)c5ccc(OC(F)(F)F)cc5N)CC4)ncnc3c2)CC1,cell-free assay,competition with immobilised ligand,1 µM,83
O=C(NCC1CCOCC1)c1n[nH]cc1NC(=O)c1c(F)cccc1F,binding,competition with immobilised ligand,1 µM,75
FC(F)(F)Oc1cccc(-c2cnc3ccc(-c4ccncc4)nn23)c1,cell-free assay,competition with immobilised ligand,5 µM,91
CN([C@@H]1CCc2c(CC(=O)O)c3cc(S(C)(=O)=O)ccc3n2C1)S(=O)(=O)c1ccc(F)cc1,cell-free assay,competition with immobilised ligand,1 µM,100
O=C(c1ccc(Nc2nccc(-c3cc4ccccc4s3)n2)cc1)N1CCC(N2CCCC2)CC1,binding,competition with immobilised ligand,1 µM,56
COc1cnc(Nc2cccc(S(N)(=O)=O)c2)nc1N1CCN(c2ccccc2)C(=O)C1,binding,competition with immobilised ligand,1 µM,96
N[C@@H]1CCN(c2nccc(-c3cnn4ncccc34)n2)C1,binding,,1 µM,100
CNC(=O)c1ccc(Nc2ncc(C(F)(F)F)c(NCc3nccnc3N(C)S(C)(=O)=O)n2)cc1,cell-free assay,competition with immobilised ligand,0.1 µM,79
CCN1CCN(Cc2ccc(C(=O)Nc3ccc(C)c(Oc4ccc5c(c4)CC(=O)N5)c3)cc2C(F)(F)F)CC1,binding,competition with immobilised ligand,1 µM,100
CC(=O)Nc1c(C(C)=O)c(=O)n(C)c2nc(-c3ccc(Cl)cc3Cl)c(-c3ccc(Cl)cc3)cc12,cell-free assay,competition with immobilised ligand,1 µM,100
O=C(c1ccc(Nc2ncc(Cl)c(-c3ccc(Cl)s3)n2)cc1)N1CCC(N2CCCC2)CC1,binding,competition with immobilised ligand,1 µM,9.2
C[C@@H]1CN(c2ccc3ncc(-c4ccc5[nH]nc(C6CC6)c5c4)n3n2)C[C@H](C)O1,binding,competition with immobilised ligand,0.5 µM,90
N#CC1(c2ccccn2)CCN(Cc2cc(C(=O)N3CCCC3)c(=O)n3ccccc23)CC1,cell-free assay,competition with immobilised ligand,1 µM,87
C[C@H]1CCN(c2nccc(-c3cnn4ncccc34)n2)C1,binding,,1 µM,99
COc1cc(C(=O)N2CCC(N3CCN(C)CC3)CC2)ccc1Nc1ncc2c(n1)N(C)c1ccccc1C(=O)N2C,binding,competition with immobilised ligand,10 µM,0
CN(c1nccc(-c2cnn3ncccc23)n1)C1CC1,binding,,1 µM,100
CCCCN(CCCC)C(=O)CN1C[C@H](c2cc(OC)c3c(c2)OCO3)[C@@H](C(=O)O)[C@@H]1CC(C)(C)CCC,cell-free assay,competition with immobilised ligand,1 µM,100
CN(C)c1nccc(-c2cnc3ncccn23)n1,binding,,1 µM,68
O=C(c1ccc(Nc2ncc(Cl)c(-c3cc4ccccc4s3)n2)cc1)N1CCC(N2CCCC2)CC1,binding,competition with immobilised ligand,1 µM,39
CN(CCCC(F)(F)F)c1nccc(-c2cnn3ncccc23)n1,binding,,1 µM,100
C[C@@H](c1ccc(-n2cnc3c(N)ncnc32)cc1)N1CCc2nn(C)c(Cc3ccccc3)c2C1=O,binding,competition with immobilised ligand,0.1 µM,72
